Assay results as given in ChEMBL document CHEMBL4261639, “Cell-Active Small Molecule Inhibitors of the DNA-Damage Repair Enzyme Poly(ADP-ribose) Glycohydrolase (PARG): Discovery and Optimization of Orally Bioavailable Quinazolinedione Sulfonamides” (J Med Chem, 2018).
In brackets after ≈: the same amount, converted by molar mass.

Key:
[1] = target: T1, Poly(ADP-ribose) glycohydrolase (Homo sapiens, UniProt Q86W56); test: Inhibition of human full length PARG using Bt-NAD ribosylated PARP1 substrate after 10 mins by TR-FRET assay
T1 sequence (Q86W56 whole entry): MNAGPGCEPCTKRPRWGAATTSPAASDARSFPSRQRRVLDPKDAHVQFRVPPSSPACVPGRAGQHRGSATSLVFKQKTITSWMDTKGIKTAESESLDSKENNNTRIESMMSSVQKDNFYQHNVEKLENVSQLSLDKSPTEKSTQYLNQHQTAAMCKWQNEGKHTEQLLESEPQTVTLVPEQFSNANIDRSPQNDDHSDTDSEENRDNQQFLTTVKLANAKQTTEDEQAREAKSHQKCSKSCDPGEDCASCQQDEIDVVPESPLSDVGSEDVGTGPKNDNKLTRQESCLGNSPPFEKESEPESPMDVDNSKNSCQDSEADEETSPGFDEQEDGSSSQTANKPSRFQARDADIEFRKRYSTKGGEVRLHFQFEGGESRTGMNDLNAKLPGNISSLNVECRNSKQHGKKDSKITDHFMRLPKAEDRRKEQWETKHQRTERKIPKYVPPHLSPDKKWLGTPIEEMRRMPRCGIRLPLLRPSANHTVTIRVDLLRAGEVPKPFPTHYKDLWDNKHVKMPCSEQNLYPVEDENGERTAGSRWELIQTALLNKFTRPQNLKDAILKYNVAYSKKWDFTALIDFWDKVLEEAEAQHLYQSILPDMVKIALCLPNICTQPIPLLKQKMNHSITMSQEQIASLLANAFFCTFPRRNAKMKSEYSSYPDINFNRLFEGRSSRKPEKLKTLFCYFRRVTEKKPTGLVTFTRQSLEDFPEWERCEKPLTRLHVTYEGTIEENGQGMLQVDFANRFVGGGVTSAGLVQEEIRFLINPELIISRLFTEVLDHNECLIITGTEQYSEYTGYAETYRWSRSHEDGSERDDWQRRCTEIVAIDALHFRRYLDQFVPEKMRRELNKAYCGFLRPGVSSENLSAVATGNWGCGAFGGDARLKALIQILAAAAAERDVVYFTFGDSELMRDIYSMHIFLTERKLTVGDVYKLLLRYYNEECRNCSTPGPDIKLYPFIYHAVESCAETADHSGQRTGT

[2] = Clearance in mouse liver microsomes
[3] = Clearance in human liver microsomes
[4] = target: T1, Poly(ADP-ribose) glycohydrolase; test: Inhibition of PARG in human HeLa cells assessed as induction of MMS-induced PAR chains preincubated for 1 hr followed by MMS addition and measured after 1 hr by Alexofluor 488-conjugated secondary antibody and Hoechst 33342 staining based assay; format: cell-based
How it was run: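 Acute (1 h) cell-based proof-of-mechanism assay measuring persistence of PAR chains, i.e. blockade of PARG-mediated PAR degradation, across a dose range. EC50 values are means of at least 4 independent measurements, with standard deviations.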

Cytochrome P450 2C19 = Cytochrome P450 2C19 (Homo sapiens, UniProt P33261); test: Inhibition of CYP2C19 (unknown origin); format: ADME
Cytochrome P450 2C19, sequence (P33261 whole entry): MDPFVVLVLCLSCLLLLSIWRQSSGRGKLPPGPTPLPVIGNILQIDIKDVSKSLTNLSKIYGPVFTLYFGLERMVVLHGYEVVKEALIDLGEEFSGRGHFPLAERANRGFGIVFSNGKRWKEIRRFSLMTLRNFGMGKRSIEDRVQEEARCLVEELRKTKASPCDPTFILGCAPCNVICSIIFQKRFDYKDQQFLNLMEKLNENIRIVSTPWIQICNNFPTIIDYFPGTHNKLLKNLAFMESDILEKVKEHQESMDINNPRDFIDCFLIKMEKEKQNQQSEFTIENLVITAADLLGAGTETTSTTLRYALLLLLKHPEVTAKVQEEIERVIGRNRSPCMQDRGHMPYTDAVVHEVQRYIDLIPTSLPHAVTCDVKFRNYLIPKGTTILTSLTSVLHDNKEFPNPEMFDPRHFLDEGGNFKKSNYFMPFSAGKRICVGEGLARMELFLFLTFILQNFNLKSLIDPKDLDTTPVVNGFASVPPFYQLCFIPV

[5] = Half life in CD1 mouse at 1 mg/kg, iv administered as single dose by LC-MS/MS analysis; format: ADME, organism-based; details: in vivo
How it was run: (§1)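 Male CD-1 mice (n = 2) received a single intravenous dose at a nominal 1 mg/kg.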

[6] = Efflux ratio of apparent permeability in human Caco2 cells; details: Caco-2
[7] = AUC in CD1 mouse at 1 mg/kg, iv administered as single dose by LC-MS/MS analysis; format: ADME, organism-based; details: in vivo; how it was run: as §1
Cytochrome P450 2D6 = Cytochrome P450 2D6 (Homo sapiens, UniProt P10635); test: Inhibition of CYP2D6 (unknown origin); format: ADME
Cytochrome P450 2D6, sequence (P10635 whole entry): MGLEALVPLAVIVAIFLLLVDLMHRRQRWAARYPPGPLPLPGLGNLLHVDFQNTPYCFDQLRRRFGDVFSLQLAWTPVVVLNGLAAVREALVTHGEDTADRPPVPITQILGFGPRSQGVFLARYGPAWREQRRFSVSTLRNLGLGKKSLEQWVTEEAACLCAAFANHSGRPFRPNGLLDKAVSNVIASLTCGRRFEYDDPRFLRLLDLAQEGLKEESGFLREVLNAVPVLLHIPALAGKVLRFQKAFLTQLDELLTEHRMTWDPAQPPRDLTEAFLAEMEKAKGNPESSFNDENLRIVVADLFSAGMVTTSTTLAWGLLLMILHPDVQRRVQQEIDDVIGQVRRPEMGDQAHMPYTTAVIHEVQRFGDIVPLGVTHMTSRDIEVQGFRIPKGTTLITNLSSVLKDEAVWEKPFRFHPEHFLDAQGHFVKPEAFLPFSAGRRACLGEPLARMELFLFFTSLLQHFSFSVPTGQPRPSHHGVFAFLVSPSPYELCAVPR

[8] = Clearance in CD1 mouse at 1 mg/kg, iv administered as single dose by LC-MS/MS analysis; format: ADME, organism-based; details: in vivo; how it was run: as §1
Cytochrome P450 2C9 = Cytochrome P450 2C9 (Homo sapiens, UniProt P11712); test: Inhibition of CYP2C9 (unknown origin); format: ADME
Cytochrome P450 2C9, sequence (P11712 whole entry): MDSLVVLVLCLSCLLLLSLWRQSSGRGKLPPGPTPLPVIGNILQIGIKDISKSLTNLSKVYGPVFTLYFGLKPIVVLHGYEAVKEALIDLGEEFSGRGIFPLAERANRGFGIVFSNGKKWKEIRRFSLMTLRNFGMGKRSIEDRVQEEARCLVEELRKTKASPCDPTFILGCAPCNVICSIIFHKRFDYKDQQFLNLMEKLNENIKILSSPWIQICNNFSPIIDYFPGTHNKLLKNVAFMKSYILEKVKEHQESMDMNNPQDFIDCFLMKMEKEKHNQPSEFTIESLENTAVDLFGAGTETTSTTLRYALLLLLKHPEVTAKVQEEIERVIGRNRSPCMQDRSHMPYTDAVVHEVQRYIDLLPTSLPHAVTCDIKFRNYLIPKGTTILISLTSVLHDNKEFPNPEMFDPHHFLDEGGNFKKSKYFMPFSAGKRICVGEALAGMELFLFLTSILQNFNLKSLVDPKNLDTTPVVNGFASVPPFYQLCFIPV

[9] = Volume of distribution in CD1 mouse at 1 mg/kg, iv administered as single dose by LC-MS/MS analysis; format: ADME, organism-based; details: in vivo; how it was run: as §1
[10] = Clearance in mouse hepatocytes assessed per million cells
Cytochrome P450 3A4 = Cytochrome P450 3A4 (Homo sapiens, UniProt P08684); test: Inhibition of CYP3A4 (unknown origin); format: ADME
Cytochrome P450 3A4, sequence (P08684 whole entry): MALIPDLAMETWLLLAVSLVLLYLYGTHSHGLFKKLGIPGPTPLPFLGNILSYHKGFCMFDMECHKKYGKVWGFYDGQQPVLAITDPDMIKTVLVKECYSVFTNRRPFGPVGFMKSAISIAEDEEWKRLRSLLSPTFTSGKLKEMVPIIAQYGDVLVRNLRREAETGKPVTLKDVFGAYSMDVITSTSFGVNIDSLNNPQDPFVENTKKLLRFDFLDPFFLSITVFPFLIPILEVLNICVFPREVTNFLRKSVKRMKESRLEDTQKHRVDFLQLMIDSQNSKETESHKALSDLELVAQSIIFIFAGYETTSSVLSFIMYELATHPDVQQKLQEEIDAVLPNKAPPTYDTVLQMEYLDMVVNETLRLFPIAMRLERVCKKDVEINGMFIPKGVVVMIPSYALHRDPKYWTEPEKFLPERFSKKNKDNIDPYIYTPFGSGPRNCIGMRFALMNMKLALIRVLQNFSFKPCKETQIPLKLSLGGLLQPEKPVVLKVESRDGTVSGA

[11] = Apparent permeability across apical to basolateral side in human Caco2 cells; format: ADME, cell-based; details: Caco-2
[12] = Solubility of the compound; format: physicochemical
CYP1A = target: T2, CYP1A (Homo sapiens, UniProt P04798+P05177); test: Inhibition of CYP1A (unknown origin); format: ADME, protein assay
T2 sequence (P04798 whole entry): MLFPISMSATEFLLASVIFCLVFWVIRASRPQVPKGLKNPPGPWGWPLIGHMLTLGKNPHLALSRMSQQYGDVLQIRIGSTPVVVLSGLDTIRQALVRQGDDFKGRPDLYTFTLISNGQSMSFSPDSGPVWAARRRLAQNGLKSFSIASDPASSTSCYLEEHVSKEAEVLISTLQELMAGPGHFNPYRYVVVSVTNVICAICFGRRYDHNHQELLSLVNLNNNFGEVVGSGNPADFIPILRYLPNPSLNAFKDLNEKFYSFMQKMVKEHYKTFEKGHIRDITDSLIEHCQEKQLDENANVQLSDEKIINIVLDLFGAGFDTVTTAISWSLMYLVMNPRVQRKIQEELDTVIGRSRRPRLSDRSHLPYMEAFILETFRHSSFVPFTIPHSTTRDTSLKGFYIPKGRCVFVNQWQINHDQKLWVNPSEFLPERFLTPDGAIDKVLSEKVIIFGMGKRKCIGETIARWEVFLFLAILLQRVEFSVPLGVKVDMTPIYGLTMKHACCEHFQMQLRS
T2 sequence (P05177 whole entry): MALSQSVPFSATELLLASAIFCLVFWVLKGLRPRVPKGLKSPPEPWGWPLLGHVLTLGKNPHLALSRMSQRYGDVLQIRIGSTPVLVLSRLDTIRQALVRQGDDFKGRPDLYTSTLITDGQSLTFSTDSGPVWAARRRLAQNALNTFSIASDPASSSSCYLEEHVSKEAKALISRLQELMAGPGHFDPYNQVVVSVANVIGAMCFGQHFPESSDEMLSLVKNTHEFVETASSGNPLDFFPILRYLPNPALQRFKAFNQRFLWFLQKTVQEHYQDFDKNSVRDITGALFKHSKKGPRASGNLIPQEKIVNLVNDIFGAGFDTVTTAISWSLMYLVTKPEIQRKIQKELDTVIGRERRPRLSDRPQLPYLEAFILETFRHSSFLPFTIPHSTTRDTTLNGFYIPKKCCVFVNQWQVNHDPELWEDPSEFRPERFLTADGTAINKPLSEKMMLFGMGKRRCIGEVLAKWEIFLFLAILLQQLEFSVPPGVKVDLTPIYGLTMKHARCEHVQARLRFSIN

[13] = Oral bioavailability in CD1 mouse at 5 mg/kg administered as single dose by LC-MS/MS analysis; format: ADME, organism-based; details: in vivo
How it was run: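 Male CD-1 mice (n = 2) were dosed orally at a nominal 5 mg/kg, with a separate intravenous group (n = 2) at a nominal 1 mg/kg for comparison.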

[14] = test system: PARG (human, full length); test: Selectivity ratio of cytotoxicity for human HeLa cells to EC50 for human full length PARG; format: toxicity, cell-based
HeLa = test: Cytotoxicity against human HeLa cells after 72 hrs by Hoechst 33342 staining based assay; format: cell-based
[15] = Partition coefficient, log D of compound at pH 7.4; format: physicochemical; details: octanol/water
[16] = Solubility of the compound by turbidimetric method; format: physicochemical
[17] = target: Poly [ADP-ribose] polymerase 1 (Homo sapiens, UniProt P09874); test: Inhibition of human PARP1 expressed in Escherichia coli using activated DNA as substrate after 60 mins by peroxy glow reagent A/B based assay
Poly [ADP-ribose] polymerase 1, sequence (P09874 whole entry): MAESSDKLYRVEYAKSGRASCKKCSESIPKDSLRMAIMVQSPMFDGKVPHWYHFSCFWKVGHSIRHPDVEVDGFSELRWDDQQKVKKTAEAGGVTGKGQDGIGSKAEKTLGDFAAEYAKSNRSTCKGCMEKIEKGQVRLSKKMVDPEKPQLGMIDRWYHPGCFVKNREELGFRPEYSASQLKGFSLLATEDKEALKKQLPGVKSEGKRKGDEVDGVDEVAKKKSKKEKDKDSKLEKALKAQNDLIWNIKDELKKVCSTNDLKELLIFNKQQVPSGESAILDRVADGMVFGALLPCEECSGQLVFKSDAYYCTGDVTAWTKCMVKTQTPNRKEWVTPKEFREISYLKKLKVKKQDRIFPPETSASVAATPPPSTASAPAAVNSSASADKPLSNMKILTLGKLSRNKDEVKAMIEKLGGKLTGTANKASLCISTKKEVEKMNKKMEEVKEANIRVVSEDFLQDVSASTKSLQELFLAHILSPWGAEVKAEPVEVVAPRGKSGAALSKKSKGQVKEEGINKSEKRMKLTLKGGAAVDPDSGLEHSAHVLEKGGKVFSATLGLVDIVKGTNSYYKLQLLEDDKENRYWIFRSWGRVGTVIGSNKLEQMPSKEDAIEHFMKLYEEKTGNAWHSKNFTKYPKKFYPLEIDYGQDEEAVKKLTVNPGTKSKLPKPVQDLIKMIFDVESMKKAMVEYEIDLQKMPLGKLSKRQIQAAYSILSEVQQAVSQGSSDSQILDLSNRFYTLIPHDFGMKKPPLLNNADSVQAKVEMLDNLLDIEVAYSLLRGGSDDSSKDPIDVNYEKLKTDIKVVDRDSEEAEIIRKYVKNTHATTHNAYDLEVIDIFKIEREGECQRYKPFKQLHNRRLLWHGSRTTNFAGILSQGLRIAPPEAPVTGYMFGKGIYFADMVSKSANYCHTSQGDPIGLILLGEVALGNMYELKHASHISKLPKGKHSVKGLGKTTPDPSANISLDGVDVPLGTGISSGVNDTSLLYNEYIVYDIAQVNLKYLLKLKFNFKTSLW

[18] = target: T3, ADP-ribosylhydrolase ARH3 (Homo sapiens, UniProt Q9NX46); test: Inhibition of human full length C-terminus His-tagged ARH3 expressed in Escherichia coli using Bt-NAD ribosylated PARP1 substrate after 30 mins by TR-FRET assay
T3 sequence (Q9NX46 whole entry): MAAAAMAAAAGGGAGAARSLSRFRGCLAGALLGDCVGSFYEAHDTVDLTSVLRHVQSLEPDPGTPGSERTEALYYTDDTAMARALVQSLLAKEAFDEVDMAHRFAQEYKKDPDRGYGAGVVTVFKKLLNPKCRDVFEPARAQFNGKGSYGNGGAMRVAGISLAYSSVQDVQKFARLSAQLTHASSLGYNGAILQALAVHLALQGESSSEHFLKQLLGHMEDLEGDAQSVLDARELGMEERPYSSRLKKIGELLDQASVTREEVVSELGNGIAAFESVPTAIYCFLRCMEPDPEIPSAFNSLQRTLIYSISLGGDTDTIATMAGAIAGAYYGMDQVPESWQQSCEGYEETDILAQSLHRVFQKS

| EC50 [1] [nM] | microsomal CLint [2] [µL/min/mg] | microsomal CLint [3] [µL/min/mg] | EC50 [4] [nM] | SMILES | further results |
| --- | --- | --- | --- | --- | --- |
| 270 | 36 | 17 | 1100 | CC1(NS(=O)(=O)c2ccc3c(c2)c(=O)n(CC#N)c(=O)n3CC2CC2)CC1 | – |
| 280 | – | 20 | 560 | Cc1cc(Cn2c(=O)n(CC#N)c(=O)c3cc(S(=O)(=O)NC4(C)CC4)ccc32)n(C)n1 | – |
| 330 | – | 26 | 120 | CCn1c(=O)n(Cc2cc(C)no2)c(=O)c2cc(S(=O)(=O)NC3(C)CC3)ccc21 | – |
| 340 | 22 | 19 | 280 | Cc1cc(Cn2c(=O)c3cc(S(=O)(=O)NC4(C)CC4)ccc3n(CC3COC3)c2=O)on1 | IC50 (Cytochrome P450 2C19): > 25000 nM; half-life [5]: 12 min; efflux ratio [6]: 21; AUC [7]: 90 ng·h/mL; IC50 (Cytochrome P450 2D6): > 25000 nM; clearance [8]: 167 mL/min/kg; IC50 (Cytochrome P450 2C9): > 25000 nM; Vd [9]: 2.5 L/kg; hepatocyte CLint [10]: 25 µL/min/1e6 cells; IC50 (Cytochrome P450 3A4): > 25000 nM; Papp A→B [11]: 1.9 ×10⁻⁶ cm/s; solubility [12]: > 100 µM; IC50 (CYP1A): > 25000 nM; bioavailability [13]: 25%; selectivity ratio [14]: > 100 |
| 69 | 16 | 9.2 | 250 | Cn1cc(Cn2c(=O)c3cc(S(=O)(=O)NC4(C)CC4)ccc3n(CC3COC3)c2=O)cn1 | IC50 (Cytochrome P450 2C19): > 10000 nM; half-life [5]: 22 min; efflux ratio [6]: 34; AUC [7]: 250 ng·h/mL; IC50 (Cytochrome P450 2D6): > 10000 nM; clearance [8]: 66.7 mL/min/kg; IC50 (Cytochrome P450 2C9): > 10000 nM; Vd [9]: 1.4 L/kg; hepatocyte CLint [10]: 24 µL/min/1e6 cells; IC50 (Cytochrome P450 3A4): > 10000 nM; Papp A→B [11]: 1 ×10⁻⁶ cm/s; solubility [12]: > 100 µM; IC50 (CYP1A): > 10000 nM; bioavailability [13]: 41%; selectivity ratio [14]: > 100 |
| 55 | – | 80 | 49 | Cc1cc(Cn2c(=O)c3cc(S(=O)(=O)NC4(C)CC4)ccc3n(CC3CC3)c2=O)on1 | – |
| 26 | – | 79 | 37 | Cc1cc(Cn2c(=O)n(Cc3cnc(C)s3)c(=O)c3cc(S(=O)(=O)NC4(C)CC4)ccc32)n(C)n1 | selectivity ratio [14]: > 100 |
| 250 | 63 | 10 | 270 | C#CCn1c(=O)n(CC#N)c(=O)c2cc(S(=O)(=O)NC3(C)CC3)ccc21 | – |
| 240 | 30 | 17 | 120 | CCn1c(=O)n(Cc2nnc(C)s2)c(=O)c2cc(S(=O)(=O)NC3(C)CC3)ccc21 | – |
| 3900 | – | – | 1800 | Cn1c(=O)c2cc(S(=O)(=O)NC3(C)CC3)ccc2n(C)c1=O | Activity (HeLa): > 30 µM; logD [15]: 1.73; solubility kinetic [16]: > 100 µM |
| 45 | – | 100 | 82 | C#CCn1c(=O)n(Cc2cnc(C)s2)c(=O)c2cc(S(=O)(=O)NC3(C)CC3)ccc21 | – |
| 81000 | – | – | 30000 | CC(C)(C)NS(=O)(=O)c1ccc2c(c1)C(=O)c1ccccc1C2=O | Activity (HeLa): 16 µM; solubility kinetic [16]: 20 µM (≈ 6.87 µg/mL) |
| 4.8 | – | 140 | 9.2 | Cc1ncc(Cn2c(=O)c3cc(S(=O)(=O)NC4(C)CC4)ccc3n(Cc3sc(C)nc3C)c2=O)s1 | – |
| 440 | – | – | 620 | Cn1c(=O)c2cc(S(=O)(=O)NC3(C)CC3)ccc2n(CC2CC2)c1=O | EC50 [17]: > 150000 nM; EC50 [18]: > 100000 nM; selectivity ratio [14]: > 100 |
| 19 | – | 160 | 28 | Cc1ncc(Cn2c(=O)c3cc(S(=O)(=O)NC4(C)CC4)ccc3n(CC3CC3)c2=O)s1 | EC50 [17]: > 150000 nM; EC50 [18]: > 100000 nM |
| 64 | 35 | 15 | 270 | Cc1cc(Cn2c(=O)n(Cc3nnc(C)s3)c(=O)c3cc(S(=O)(=O)NC4(C)CC4)ccc32)n(C)n1 | – |
| 23 | – | 34 | 88 | Cc1cc(Cn2c(=O)n(Cc3cnn(C)c3)c(=O)c3cc(S(=O)(=O)NC4(C)CC4)ccc32)n(C)n1 | EC50 [17]: > 150000 nM; EC50 [18]: > 100000 nM; selectivity ratio [14]: > 100 |
| 100 | – | 72 | 76 | C#CCn1c(=O)n(Cc2cc(C)no2)c(=O)c2cc(S(=O)(=O)NC3(C)CC3)ccc21 | – |
| 38 | – | 37 | 120 | Cc1cc(Cn2c(=O)c3cc(S(=O)(=O)NC4(C)CC4)ccc3n(Cc3cc(C)nn3C)c2=O)on1 | – |
